Screening results from PubChem.
A selection: hits, their analogues and other compounds. The true share with any hit is near 7.2%.
PostGolgi ctrl – growth inhibition of yeast control strain, primary screen, counter-screen for post-Golgi transport modulator project. efflux-deficient yeast background strain, growth absorbance A615, 16 h. inhibition, % at 10 µM. 5% of 98,000 active
PostGolgi yeast – phenotypic screen on post-Golgi transport, primary screen; AID 739, 2007; inhibition, % at 10 µM; 0.9% of 98,000 active; post-Golgi transport phenotypic cell assay;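 note: yeast cells grown in 1536-well plates; yeast grown about 18 h at 30C before absorbance read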
PLAP act – PLAP enzyme activators, biochemical, luminescence, HTS; Alkaline phosphatase, placental type (Homo sapiens), P05187; purified PLAP enzyme, luminescent substrate read-out; active compounds read high; 1.2% of 96,000 active; activation fold at 20 µM; AID 696, 2007; in the data active = activation fold above about 2
Target sequence (P05187 whole entry, looked up): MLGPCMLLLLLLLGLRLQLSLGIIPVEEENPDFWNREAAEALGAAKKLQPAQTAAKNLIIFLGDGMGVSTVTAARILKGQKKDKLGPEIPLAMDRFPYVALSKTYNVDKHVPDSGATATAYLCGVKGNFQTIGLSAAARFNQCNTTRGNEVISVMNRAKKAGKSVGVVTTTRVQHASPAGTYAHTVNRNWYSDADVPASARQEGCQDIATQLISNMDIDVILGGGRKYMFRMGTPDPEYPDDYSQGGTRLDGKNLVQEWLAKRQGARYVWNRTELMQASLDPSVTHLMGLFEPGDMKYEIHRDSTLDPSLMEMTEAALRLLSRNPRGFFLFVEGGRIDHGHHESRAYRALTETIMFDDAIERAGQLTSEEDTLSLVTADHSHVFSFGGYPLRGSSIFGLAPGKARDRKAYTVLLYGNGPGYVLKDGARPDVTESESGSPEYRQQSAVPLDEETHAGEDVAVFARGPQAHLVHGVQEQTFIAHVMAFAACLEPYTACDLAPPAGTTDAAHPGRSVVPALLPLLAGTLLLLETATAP
Ecoli WT expand – growth inhibitors of wild-type E. coli, primary screen, strain BW25113, expanded library, OD600; OD600 absorbance; growth inhibition, % at 100 µM; 0.15% of 98,000 active; AID 710, 2007;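 active = growth inhibition above about 50% at one test dose, limit read from the data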;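 note: growth measured after 20 h incubation at 37 °C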
tolC growth inh – growth inhibitors of E. coli tolC mutant, primary screen, strain BW25113 ΔtolC::kan, 384-well; OD615; 2.2% of 65,000 active; growth inhibition, % at 10 µM (by protocol); AID 573, 2007;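 active = growth inhibition at or above a cutoff equal to the mean over every tested compound plus 3 SD, cut at about 60% in these data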;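 note: growth measured after 20 h incubation at 37 °C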
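Test system: E. coli BW25113 ΔtolC::kan bacteria; incubation: 37 °C, 20 h exposure; medium: LB broth supplemented with 50 µg/mL kanamycin; read-out basis: percent growth inhibition; signal: A615 absorbance measurement; compound: 10 µM final, single dose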
Numbers stand for hits. Cut-off read from the data, not from the text of the source, unless noted: active = inhibition above about 30%; inactive = the rest.

`COC(=O)CN1C(=S)N(Cc2ccccc2)C(=O)C1CC(=O)Nc1ccc(Br)cc1` (stereo not drawn) gave PostGolgi ctrl 78.9, PostGolgi yeast inactive, PLAP act inactive and Ecoli WT expand inactive.
Cc1ccc2c(c1)N(CC(=O)NC1CCC(C)CC1)C(=O)CO2 (stereo not drawn) was read as PostGolgi ctrl inactive, PostGolgi yeast inactive, PLAP act inactive, Ecoli WT expand inactive and tolC growth inh inactive.
For Cc1ccc(C(=O)O/N=C2\CCCc3ccccc32)cc1 the results were PostGolgi ctrl 38, PostGolgi yeast inactive, PLAP act inactive and Ecoli WT expand inactive.
`CCCc1nc(NCc2ccncc2)c2nnn(Cc3ccccc3F)c2n1` gave PostGolgi ctrl inactive, PostGolgi yeast inactive, Ecoli WT expand inactive and tolC growth inh inactive.
CCOC(=O)c1sc(NC(=O)CSc2n[nH]c(-c3ccc(Cl)cc3Cl)n2)c(C#N)c1C was read as PostGolgi ctrl inactive, PostGolgi yeast inactive, PLAP act inactive and Ecoli WT expand inactive.
Screening Cc1nc2c(C(=O)NCc3ccc4c(c3)OCO4)c[nH]n2c(=O)c1Cl returned PostGolgi ctrl inactive, PostGolgi yeast inactive, PLAP act inactive, Ecoli WT expand inactive and tolC growth inh inactive.
Cc1ccc(-c2nn(-c3cc(Cl)ccc3[N+](=O)[O-])c(=O)c3ccccc23)cc1 was read as PostGolgi ctrl 37, PostGolgi yeast inactive, PLAP act inactive and Ecoli WT expand inactive.
For CN(C)c1ccc2c(c1)OC(N)=C(C#N)C2c1cccc(F)c1 (stereo not drawn) the results were PostGolgi ctrl 37, PostGolgi yeast inactive, PLAP act inactive, Ecoli WT expand inactive and tolC growth inh inactive.
`CC(C)CC(c1nnnn1C(C)C)N1CCN(c2cccc(Cl)c2)CC1` (stereo not drawn) gave PostGolgi ctrl 73, PostGolgi yeast inactive, PLAP act inactive, Ecoli WT expand inactive and tolC growth inh inactive.
Cc1snc(S(=O)(=O)/C(C#N)=N/Nc2ccc(C(F)(F)F)cc2)c1C#N was read as PostGolgi ctrl inactive, PostGolgi yeast inactive, PLAP act inactive and Ecoli WT expand inactive.
COC(=O)c1cc(OC)c(OC)cc1NC(=O)CC1CCCCC1 was read as PostGolgi ctrl 41.9, PostGolgi yeast inactive, PLAP act inactive, Ecoli WT expand inactive and tolC growth inh inactive.
COc1ccccc1NC(=O)c1ccc(-n2cccn2)nc1 was read as PostGolgi ctrl inactive, PostGolgi yeast inactive, PLAP act inactive and Ecoli WT expand inactive.
Screening Nc1nc(CN2CCCCCC2)nc(Nc2ccccc2)n1 returned PostGolgi ctrl inactive, PostGolgi yeast inactive, PLAP act inactive and Ecoli WT expand inactive.
For Cc1[nH]n(-c2ccccc2)c(=O)c1C1(C(F)(F)F)C(=O)N(c2ccc(F)cc2)C2=C1C(=O)CC(C)(C)C2 (stereo not drawn) the results were PostGolgi ctrl inactive, PostGolgi yeast inactive, PLAP act inactive and Ecoli WT expand inactive.
`Cc1ccc2[nH]c(=O)c(C3C(C#N)=C(N)Oc4c3ccc3cccnc43)cc2c1` (stereo not drawn) gave PostGolgi ctrl inactive, PostGolgi yeast inactive, PLAP act 2.2 and Ecoli WT expand inactive.
O=C(Cc1ccc(Br)cc1)N1CCN(c2ccccc2)CC1 was read as PostGolgi ctrl inactive, PostGolgi yeast inactive, PLAP act inactive, Ecoli WT expand inactive and tolC growth inh inactive.
`C=C(C)c1cccc(C(C)(C)NC(=O)NCCCN2CCCC2=O)c1` gave PostGolgi ctrl inactive, PostGolgi yeast inactive, PLAP act 2.3, Ecoli WT expand inactive and tolC growth inh inactive.
`CCN(CC)S(=O)(=O)c1cccc(-c2nnc(SC(C)C#N)n2Cc2ccccc2)c1` (stereo not drawn) gave PostGolgi ctrl inactive, PostGolgi yeast inactive, PLAP act inactive, Ecoli WT expand inactive and tolC growth inh inactive.
Screening CCn1c(-c2ccc(F)cc2)cnc1SCC(=O)N1CCCCC1C (stereo not drawn) returned PostGolgi ctrl inactive, PostGolgi yeast inactive, PLAP act inactive and Ecoli WT expand inactive.
For Cc1nc2c(C(=O)NCCC3=CCCCC3)c[nH]n2c(=O)c1Cl the results were PostGolgi ctrl inactive, PostGolgi yeast inactive, PLAP act inactive, Ecoli WT expand inactive and tolC growth inh 79.
CC(C)n1c(C(=O)OCC(=O)NCc2ccc3c(c2)OCO3)cc2occc21 was read as PostGolgi ctrl inactive, PostGolgi yeast inactive, PLAP act inactive, Ecoli WT expand inactive and tolC growth inh 64.
For C=CCn1c(SCCC(=O)O)nc2c1c(=O)n(C)c(=O)n2C the results were PostGolgi ctrl inactive, PostGolgi yeast inactive, PLAP act inactive, Ecoli WT expand inactive and tolC growth inh inactive.
